Ki, Ratio Ki and Activity data for 15 compounds are collected here from ChEMBL document CHEMBL4049407, “Positional Scanning Identifies the Molecular Determinants of a High Affinity Multi-Leucine Inhibitor for Furin and PACE4” (J Med Chem, 2017).

Experiment [1] has as its target Furin (Homo sapiens, UniProt P09958). Put plainly: Inhibition of recombinant human furin expressed in drosophila S2 cells using pyrGlu-Arg-Thr-Lys-Arg-7-amido-4-methylcoumarin as substrate after 60 mins by spectrofluorometry method. The experiment is classed as cell-based. In short, it runs like this: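 Human recombinant purified furin at 2 units/100 µL (0.54 nM), in 100 mM HEPES pH 7.5, 1 mM CaCl2, 1 mM β-mercaptoethanol, 1.8 mg/mL BSA. His-containing peptides run instead in 20 mM BisTris pH 6.5 with the same additives. Substrate 100 µM, KM 5.04 µM. Inhibitor 1 nM to 10 µM; 60 min at 37°C. Fluorescence ex 370 / em 460 nm. Ki by Morrison equation; triplicate experiments, mean ± SD.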

The species entered for experiment [2] is Homo sapiens. Put plainly: Selectivity index, ratio of Ki for recombinant human furin expressed in drosophila S2 cells to Ki for recombinant human PACE4 expressed in drosophila S2 cells. The experiment is classed as cell-based. An outline of the steps: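 Ratio Ki(furin)/Ki(PACE4). […] PACE4 buffer was BisTris pH 6.5; furin buffer was HEPES pH 7.5, or BisTris pH 6.5 for His peptides. Ki fitted by Morrison equation from three independent experiments.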

Experiment [3] has as its system DU-145. Kind of experiment: Antiproliferative activity against human DU145 cells assessed as reduction in metabolic activity at 25 to 100 uM after 72 hrs by MTT assay. The experiment is classed as functional, cell-based. An outline of the steps:
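First-pass MTT screen of each library peptide on DU145 cells (RPMI 1640, 5% FBS, 1500 cells/well, poly-L-lysine plates). Peptides added 24 h after seeding at 25, 50 and 100 µM in fresh serum medium for 72 h. MTT 1 mg/mL for 4 h; 2-propanol HCl solubilisation. Activity normalised to water vehicle. Mean ± SEM of at least two independent experiments.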
Background: Tetrazolium assays rely on reduction of a dye to a coloured formazan, in cell work by metabolically active cells.

Experiment [4] concerns the target T1, Proprotein convertase subtilisin/kexin type 6 (Homo sapiens, UniProt P29122).
T1 sequence (P29122 whole entry): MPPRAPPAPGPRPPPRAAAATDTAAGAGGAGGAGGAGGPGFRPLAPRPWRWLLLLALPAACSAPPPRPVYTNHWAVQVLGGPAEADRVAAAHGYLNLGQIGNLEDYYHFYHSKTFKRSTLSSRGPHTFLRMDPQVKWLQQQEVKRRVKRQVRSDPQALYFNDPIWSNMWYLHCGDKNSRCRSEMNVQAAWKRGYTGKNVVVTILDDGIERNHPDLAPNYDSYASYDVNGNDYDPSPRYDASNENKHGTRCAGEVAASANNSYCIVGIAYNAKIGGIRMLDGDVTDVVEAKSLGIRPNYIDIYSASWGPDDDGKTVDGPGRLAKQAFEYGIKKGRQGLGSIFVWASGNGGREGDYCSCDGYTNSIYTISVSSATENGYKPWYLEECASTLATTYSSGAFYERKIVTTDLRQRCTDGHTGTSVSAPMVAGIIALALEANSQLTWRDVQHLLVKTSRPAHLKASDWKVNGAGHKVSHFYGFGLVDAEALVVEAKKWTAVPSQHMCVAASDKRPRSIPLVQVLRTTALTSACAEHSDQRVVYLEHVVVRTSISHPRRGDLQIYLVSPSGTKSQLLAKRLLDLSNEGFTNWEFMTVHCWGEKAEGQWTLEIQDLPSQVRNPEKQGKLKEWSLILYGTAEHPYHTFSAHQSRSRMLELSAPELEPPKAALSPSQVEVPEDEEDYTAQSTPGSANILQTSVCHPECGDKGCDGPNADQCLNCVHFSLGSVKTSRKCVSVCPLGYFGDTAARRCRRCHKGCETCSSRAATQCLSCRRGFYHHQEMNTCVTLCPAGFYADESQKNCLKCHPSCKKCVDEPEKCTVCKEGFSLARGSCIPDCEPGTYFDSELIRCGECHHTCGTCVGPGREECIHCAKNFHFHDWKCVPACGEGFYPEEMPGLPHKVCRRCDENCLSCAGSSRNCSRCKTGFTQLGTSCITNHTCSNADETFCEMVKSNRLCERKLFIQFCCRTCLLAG
Put plainly: Inhibition of recombinant human PACE4 expressed in drosophila S2 cells using pyrGlu-Arg-Thr-Lys-Arg-7-amido-4-methylcoumarin as substrate after 60 mins by spectrofluorometry method. The experiment is classed as cell-based. An outline of the steps:
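Human recombinant purified PACE4 at 2 units/100 µL (20.18 nM), in 20 mM BisTris pH 6.5, 1 mM CaCl2, 1.8 mg/mL BSA. Substrate 100 µM, KM 4.035 µM. Inhibitor 1 nM to 10 µM; 60 min at 37°C. Fluorescence ex 370 / em 460 nm. Ki by Morrison tight-binding equation; three independent experiments, mean ± SD.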

Active and inactive are the calls of the source. No rule for the calls is given here. Peptide text beside a SMILES is read from it. * marks the point of attachment. NH(4-amidinobenzyl) = N=C(N)c1ccc(CN*)cc1

Furin, sequence (P09958 whole entry): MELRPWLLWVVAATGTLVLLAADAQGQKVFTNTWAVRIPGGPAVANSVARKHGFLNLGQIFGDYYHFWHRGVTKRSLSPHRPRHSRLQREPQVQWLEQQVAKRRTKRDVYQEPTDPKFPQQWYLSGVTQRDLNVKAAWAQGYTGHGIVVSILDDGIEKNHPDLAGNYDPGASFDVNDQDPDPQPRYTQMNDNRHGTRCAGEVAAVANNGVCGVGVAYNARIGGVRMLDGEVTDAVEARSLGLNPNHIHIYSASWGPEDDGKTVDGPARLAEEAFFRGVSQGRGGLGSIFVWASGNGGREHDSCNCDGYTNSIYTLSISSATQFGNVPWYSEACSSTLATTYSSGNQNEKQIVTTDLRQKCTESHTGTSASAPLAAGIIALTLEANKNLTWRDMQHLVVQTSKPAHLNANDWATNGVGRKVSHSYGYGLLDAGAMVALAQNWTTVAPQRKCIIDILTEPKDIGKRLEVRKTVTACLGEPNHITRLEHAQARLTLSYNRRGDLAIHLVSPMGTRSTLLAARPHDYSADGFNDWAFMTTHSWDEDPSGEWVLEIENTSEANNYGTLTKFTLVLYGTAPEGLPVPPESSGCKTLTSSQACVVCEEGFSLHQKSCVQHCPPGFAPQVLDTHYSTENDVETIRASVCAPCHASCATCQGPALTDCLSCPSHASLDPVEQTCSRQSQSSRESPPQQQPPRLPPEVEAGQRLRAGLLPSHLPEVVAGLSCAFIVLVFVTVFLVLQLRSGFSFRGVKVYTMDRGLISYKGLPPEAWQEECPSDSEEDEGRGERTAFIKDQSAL

In the case of `CC(=O)N[C@@H](CC(C)C)C(=O)N[C@@H](CC(C)C)C(=O)N[C@@H](CC(C)C)C(=O)N[C@@H](CC(=O)O)C(=O)N[C@@H](CCCNC(=N)N)C(=O)N[C@H](C(=O)N[C@@H](CCCCN)C(=O)NCc1ccc(C(=N)N)cc1)C(C)C` (Ac-LLLDRVK-{NH(4-amidinobenzyl)}), the Ki in experiment [1] was found to be 260 nM; in experiment [4] it was 400 nM. For the same compound, the Ratio Ki in experiment [2] came out at 0.6. Also, in experiment [3], the outcome was inactive.

For the compound `CC(=O)N[C@@H](CC(C)C)C(=O)N[C@@H](CC(C)C)C(=O)N[C@H](C(=O)N[C@@H](CC(C)C)C(=O)N[C@@H](CCCNC(=N)N)C(=O)N[C@H](C(=O)N[C@@H](CCCCN)C(=O)NCc1ccc(C(=N)N)cc1)C(C)C)[C@@H](C)O` (Ac-LLTLRVK-{NH(4-amidinobenzyl)}), the Ki in experiment [1] turned out to be 18 nM; in experiment [4], 39 nM. Moreover, the Ratio Ki in experiment [2] turned out to be 0.5. In experiment [3], the outcome was inactive.

Turning to `CC(=O)N[C@@H](CC(C)C)C(=O)N[C@@H](CC(C)C)C(=O)N[C@@H](CC(C)C)C(=O)NCC(=O)N[C@@H](CCCNC(=N)N)C(=O)N[C@H](C(=O)N[C@@H](CCCCN)C(=O)NCc1ccc(C(=N)N)cc1)C(C)C` (Ac-LLLGRVK-{NH(4-amidinobenzyl)}), the Ki in experiment [1] is 12 nM; in experiment [4] it was 18 nM. Also, the Ratio Ki in experiment [2] worked out at 0.7. Moreover, in experiment [3], the outcome was inactive.

Consider `CC(=O)N[C@@H](CC(C)C)C(=O)N[C@@H](CC(C)C)C(=O)N[C@@H](CCC(N)=O)C(=O)N[C@@H](CC(C)C)C(=O)N[C@@H](CCCNC(=N)N)C(=O)N[C@H](C(=O)N[C@@H](CCCCN)C(=O)NCc1ccc(C(=N)N)cc1)C(C)C` (Ac-LLQLRVK-{NH(4-amidinobenzyl)}), for which the Ki was 5 nM in experiment [1] and 4.1 nM in experiment [4]. Moreover, the Ratio Ki in experiment [2] stood at 1.2. The outcome in experiment [3] was inactive.

`CC(=O)N[C@@H](CC(C)C)C(=O)N[C@@H](CC(C)C)C(=O)N[C@@H](CC(N)=O)C(=O)N[C@@H](CC(C)C)C(=O)N[C@@H](CCCNC(=N)N)C(=O)N[C@H](C(=O)N[C@@H](CCCCN)C(=O)NCc1ccc(C(=N)N)cc1)C(C)C` (Ac-LLNLRVK-{NH(4-amidinobenzyl)}): the Ki in experiment [1] was 13 nM; in experiment [4], 18 nM. Also, the Ratio Ki in experiment [2] amounted to 0.7. Further, in experiment [3], the result was inactive.

Take `CC(=O)N[C@@H](CC(C)C)C(=O)N[C@H](C(=O)N[C@@H](CC(C)C)C(=O)N[C@@H](CC(C)C)C(=O)N[C@@H](CCCNC(=N)N)C(=O)N[C@H](C(=O)N[C@@H](CCCCN)C(=O)NCc1ccc(C(=N)N)cc1)C(C)C)C(C)C` (Ac-LVLLRVK-{NH(4-amidinobenzyl)}): the Ki in experiment [1] and in experiment [4] was 2 nM throughout. For the same compound, the Ratio Ki in experiment [2] stood at 1. In addition, the outcome in experiment [3] was inactive.

As for `CC(=O)N[C@@H](CC(C)C)C(=O)N[C@@H](CC(C)C)C(=O)N[C@@H](CC(C)C)C(=O)N[C@@H](Cc1ccc(O)cc1)C(=O)N[C@@H](CCCNC(=N)N)C(=O)N[C@H](C(=O)N[C@@H](CCCCN)C(=O)NCc1ccc(C(=N)N)cc1)C(C)C` (Ac-LLLYRVK-{NH(4-amidinobenzyl)}), the results for the inhibitory constant (Ki) in experiment [1] and in experiment [4] were 3.1 nM and 2 nM, respectively. The Ratio Ki in experiment [2] amounted to 1.6. The outcome in experiment [3] was inactive.

Consider `CC(=O)N[C@@H](CC(C)C)C(=O)N[C@@H](CC(C)C)C(=O)N[C@@H](Cc1cnc[nH]1)C(=O)N[C@@H](CC(C)C)C(=O)N[C@@H](CCCNC(=N)N)C(=O)N[C@H](C(=O)N[C@@H](CCCCN)C(=O)NCc1ccc(C(=N)N)cc1)C(C)C` (Ac-LLHLRVK-{NH(4-amidinobenzyl)}), for which the Ki in experiment [1] turned out to be 4.8 nM; in experiment [4], 1.8 nM. The Ratio Ki in experiment [2] stood at 2.7. Further, the result in experiment [3] was inactive.

Consider `CC(=O)N[C@@H](CC(C)C)C(=O)NCC(=O)N[C@@H](CC(C)C)C(=O)N[C@@H](CC(C)C)C(=O)N[C@@H](CCCNC(=N)N)C(=O)N[C@H](C(=O)N[C@@H](CCCCN)C(=O)NCc1ccc(C(=N)N)cc1)C(C)C` (Ac-LGLLRVK-{NH(4-amidinobenzyl)}), for which the values for the inhibition constant (Ki) in experiment [1] and in experiment [4] were 3 nM and 2 nM, respectively. Moreover, the Ratio Ki in experiment [2] stood at 1.5. The outcome in experiment [3] was inactive.

On to `CC(=O)N[C@@H](CC(C)C)C(=O)N[C@@H](CCCNC(=N)N)C(=O)N[C@@H](CC(C)C)C(=O)N[C@@H](CC(C)C)C(=O)N[C@@H](CCCNC(=N)N)C(=O)N[C@H](C(=O)N[C@@H](CCCCN)C(=O)NCc1ccc(C(=N)N)cc1)C(C)C` (Ac-LRLLRVK-{NH(4-amidinobenzyl)}), for which the figures for the Ki in experiment [1] and in experiment [4] were 0.5 nM and 0.4 nM, respectively. For the same compound, the Ratio Ki in experiment [2] came out at 1.3. The result in experiment [3] was inactive.

Consider `CC(=O)N[C@@H](CC(C)C)C(=O)N[C@@H](CC(C)C)C(=O)N[C@@H](CC(C)C)C(=O)N[C@@H](CCC(=O)O)C(=O)N[C@@H](CCCNC(=N)N)C(=O)N[C@H](C(=O)N[C@@H](CCCCN)C(=O)NCc1ccc(C(=N)N)cc1)C(C)C` (Ac-LLLERVK-{NH(4-amidinobenzyl)}), for which the Ki stood at 38 nM in experiment [1] and 46 nM in experiment [4]. The Ratio Ki in experiment [2] was determined as 0.8. Also, the outcome in experiment [3] was inactive.

Take `CC(=O)N[C@@H](CC(C)C)C(=O)N[C@@H](Cc1cnc[nH]1)C(=O)N[C@@H](CC(C)C)C(=O)N[C@@H](CC(C)C)C(=O)N[C@@H](CCCNC(=N)N)C(=O)N[C@H](C(=O)N[C@@H](CCCCN)C(=O)NCc1ccc(C(=N)N)cc1)C(C)C` (Ac-LHLLRVK-{NH(4-amidinobenzyl)}): the values for the Ki in experiment [1] and in experiment [4] were 4.7 nM and 3 nM, respectively. For the same compound, the Ratio Ki in experiment [2] was determined as 1.6. The outcome in experiment [3] was inactive.

Take `CC(=O)N[C@@H](CC(C)C)C(=O)N[C@@H](Cc1ccc(O)cc1)C(=O)N[C@@H](CC(C)C)C(=O)N[C@@H](CC(C)C)C(=O)N[C@@H](CCCNC(=N)N)C(=O)N[C@H](C(=O)N[C@@H](CCCCN)C(=O)NCc1ccc(C(=N)N)cc1)C(C)C` (Ac-LYLLRVK-{NH(4-amidinobenzyl)}): the Ki in experiment [1] turned out to be 3 nM; in experiment [4] it was 4 nM. For the same compound, in experiment [2], the Ratio Ki stood at 0.8. The result in experiment [3] was inactive.

Regarding `CC(=O)N[C@@H](CC(C)C)C(=O)N[C@@H](CC(C)C)C(=O)N[C@@H](CC(C)C)C(=O)N[C@@H](CC(N)=O)C(=O)N[C@@H](CCCNC(=N)N)C(=O)N[C@H](C(=O)N[C@@H](CCCCN)C(=O)NCc1ccc(C(=N)N)cc1)C(C)C` (Ac-LLLNRVK-{NH(4-amidinobenzyl)}), the Ki is 3 nM in experiment [1] and 1.7 nM in experiment [4]. Besides, the Ratio Ki in experiment [2] turned out to be 1.8. Moreover, the result in experiment [3] was inactive.

Regarding `CC(=O)N[C@@H](CC(C)C)C(=O)N[C@@H](C)C(=O)N[C@@H](CC(C)C)C(=O)N[C@@H](CC(C)C)C(=O)N[C@@H](CCCNC(=N)N)C(=O)N[C@H](C(=O)N[C@@H](CCCCN)C(=O)NCc1ccc(C(=N)N)cc1)C(C)C` (Ac-LALLRVK-{NH(4-amidinobenzyl)}), the Ki was found to be 1.5 nM in experiment [1] and 2 nM in experiment [4]. Also, the Ratio Ki in experiment [2] was found to be 0.8. Moreover, in experiment [3], the outcome was inactive.

For orientation: Ki means the equilibrium dissociation constant of an inhibitor or competing ligand from its target.
